Published values from different studies.
ALK: ALK tyrosine kinase receptor (ALK, Homo sapiens, UniProt Q9UM73)

`Nc1ncc(-c2nc(N3CCOCC3)nc(N3CCOCC3)n2)c(C(F)F)n1` gave a remaining binding of 44% (ALK tyrosine kinase receptor (ALK, Homo sapiens, UniProt Q9UM73, L1196M); cell-free assay; competition with immobilised ligand; 10 µM).
`Cn1cncc1[C@](O)(COc1ccc(C#N)cc1-c1ccc(OC(F)(F)F)cc1)c1ccc(C#N)cc1` has a remaining binding of 92% (ALK tyrosine kinase receptor (ALK, Homo sapiens, UniProt Q9UM73, C1156Y); cell-free assay; competition with immobilised ligand; 1 µM).
The remaining binding of `COc1ncccc1-c1cnn2ccc(N3CCN(C(=O)OC(C)C)CC3)nc12` is reported as 100% (ALK; binding; competition with immobilised ligand; 1 µM).
`Cc1nn(C)cc1-c1nc2c(N3CCN(Cc4ccc(Cl)cc4)CC3)c(Cl)cnc2[nH]1` gave a remaining binding of 100% (ALK; binding; competition with immobilised ligand; 1 µM).
`O=c1[nH]c2ccccc2n1C1CCN(Cc2ccc(-c3[nH]c4cc5ncnc5cc4nc3-c3ccccc3)cc2)CC1` gave a remaining signal of 106% (ALK; cell-free assay; 0.5 µM).
`C#Cc1n[nH]c2c(-c3cn(C(C)c4ccccn4)c(=O)[nH]c3=O)cc(F)cc12` (stereo not drawn) has an inhibition of 11.2% (ALK; enzyme activity; inhibitor; 1 µM).
The remaining activity of `CC(C)(C)c1cc(C=C(C#N)C#N)cc(Br)c1O` is reported as 97.9% (ALK; enzyme activity; inhibitor; 0.5 µM).
For `C#Cc1n[nH]c2c(-c3cn([C@@H](C)c4ccccc4)c(=O)[nH]c3=O)cc(F)cc12`, the inhibition was 7.7% (ALK; enzyme activity; inhibitor; 0.1 µM).
`COc1cc(Nc2ncc(F)c(Nc3ccc4c(n3)NC(=O)C(C)(C)O4)n2)cc(OC)c1OC` gave an inhibition of 99% (ALK; binding; competition with immobilised ligand; 10 µM).
